Screening results: PubChem, Broad Institute
Only a selection was taken, and hits are over-represented in it overall.
KDM4C inh = KDM4C (human) demethylase inhibition; inhibition, % at 12.5 µM; Q9H3R0; AID 720574; GST-KDM4C 2-372, H3K9me3 peptide, LANCE TR-FRET; 96,000 tested, 0.15% active;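 active = mean replicate inhibition above about 25%, with at least 55% of replicates also reaching it, limit read from the data, passing the limit was not always enough; inconclusive = only one of those two conditions met; inactive = neither condition met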
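Test system – GST-tagged GASC-1 (JMJD2C) catalytic fragment, aa 2-372 · Medium – HEPES buffer, pH 7.5, plus ascorbate · Reagent – H3K9me3 peptide with Fe(II)/2OG · Compound – one test concentration per compound · Timing – 30 min reaction, 60 min detection, RT · Technique – TR-FRET with Eu antibody and ULight streptavidin, EDTA stop · Read-out basis – inhibition from TR-FRET ratio decrease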
IDH1 mut inh = IDH1 R132H (human) inhibition | O75874 | IDH1 R132H reductase, diaphorase/resazurin fluorescence, 60 min | inhibition, % at 10 µM | 70,000 tested, 0.18% active | AID 624101; in the data active = inhibition above about 34%; inconclusive = no clear call, values can overlap the other calls; inactive = below about 11%
Target sequence (O75874 whole entry R132H): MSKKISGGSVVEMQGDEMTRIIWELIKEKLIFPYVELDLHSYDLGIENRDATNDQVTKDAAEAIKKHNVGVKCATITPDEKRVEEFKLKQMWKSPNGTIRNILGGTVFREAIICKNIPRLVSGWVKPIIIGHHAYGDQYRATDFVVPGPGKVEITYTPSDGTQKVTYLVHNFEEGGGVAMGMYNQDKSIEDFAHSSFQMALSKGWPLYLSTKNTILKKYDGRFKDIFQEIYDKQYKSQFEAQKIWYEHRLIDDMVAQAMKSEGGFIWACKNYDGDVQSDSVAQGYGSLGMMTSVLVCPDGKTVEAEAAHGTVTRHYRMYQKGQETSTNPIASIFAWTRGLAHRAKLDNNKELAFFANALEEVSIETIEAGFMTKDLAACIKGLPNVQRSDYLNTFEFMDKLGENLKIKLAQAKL
Pf Dd2 growth = inhibitors of Plasmodium falciparum Dd2 growth; P. falciparum Dd2 growth, SYBR Green, 72 h; active compounds read low; activity change, % at 10 µM; 94,000 tested, 2.3% active; in the data active = activity change below about -80%; inconclusive = no clear call, values can overlap the other calls
Hits are given with their value; n = inactive; u = inconclusive; x = not tested or not shown.

SMILES	KDM4C inh	IDH1 mut inh	Pf Dd2 growth
CN(C)CC(=O)Nc1ccc2c(c1)[C@@H]1C[C@H](CC(=O)N3CCOCC3)O[C@@H](CO)[C@@H]1O2	n	n	u
COc1ccc(NC(=O)N(C)C[C@@H]2Oc3ccc(NC(=O)Nc4ccc(F)cc4)cc3CC(=O)N([C@@H](C)CO)C[C@@H]2C)cc1	n	n	n
O=C(C[C@H]1C[C@H]2c3cc(NC(=O)Cc4ccncc4)ccc3O[C@H]2[C@H](CO)O1)NCCN1CCCCC1	n	n	n
CCn1c(SCC(=O)Nc2cccc(SC)c2)nnc1-c1cc2cc(Br)ccc2o1	x	n	x
COc1ccc(-c2cnc3c(c2)C(=O)N([C@H](C)CO)C[C@H](C)[C@@H](CN(C)C(=O)Cc2ccncc2)O3)cc1	n	n	n
COCCNC(=O)C[C@H]1C[C@@H]2c3cc(NC(=O)c4ccc5c(c4)OCO5)ccc3O[C@@H]2[C@@H](CO)O1	n	n	n
O=C(CCN1CCCCC1)N[C@@H]1C=C[C@H](CC(=O)N2CCC(Cc3ccccc3)CC2)O[C@H]1CO	n	n	n
C[C@@H]1CN([C@@H](C)CO)C(=O)Cc2cc(NC(=O)C3CCCCC3)ccc2O[C@H]1CN(C)Cc1ccc(Oc2ccccc2)cc1	n	n	n
COc1ccccc1CNC(=O)C[C@H]1C[C@@H]2c3cc(NS(C)(=O)=O)ccc3O[C@@H]2[C@H](CO)O1	n	n	n
C[C@@H]1CN([C@H](C)CO)C(=O)c2cc(N(C)C)ccc2O[C@@H](C)CCCCO[C@H]1CN(C)S(=O)(=O)c1ccc(Cl)cc1	n	n	-84.3
C[C@@H]1CCCCO[C@@H](CN(C)C(=O)Nc2cccc3ccccc23)[C@@H](C)CN([C@H](C)CO)C(=O)c2cc(NC(=O)c3ccncc3)ccc2O1	n	x	n
COc1ccc(S(=O)(=O)N(C)C[C@@H]2Oc3cc(C#CC4CCCCC4)ccc3S(=O)(=O)N([C@@H](C)CO)C[C@H]2C)cc1	n	x	-84
CCn1c(SCC(=O)N2CCOCC2)nnc1-c1c[nH]c2ccccc12	x	n	x
COc1ccc(S(=O)(=O)N(C)C[C@@H]2OCc3ccccc3-c3c(n(C)c4ccccc34)C(=O)N([C@H](C)CO)C[C@@H]2C)cc1	n	n	-83
N#C[C@@H]1[C@H](c2ccc(-c3cccc(F)c3)cc2)[C@@H](CO)N1C(=O)c1cccnc1	n	x	n
O=C(c1ccc2c(c1)OCO2)N1C[C@H]2[C@@H](c3ccccc31)[C@@H](CO)N2C(=O)CC1CC1	n	x	n
C[C@H]1CN([C@@H](C)CO)C(=O)c2cccc(NS(=O)(=O)c3ccccc3)c2O[C@@H]1CN(C)Cc1ccc(C(=O)Nc2ccccc2N)cc1	n	n	n
N#C[C@@H]1[C@@H](c2ccccc2C2=CCCCC2)[C@@H](CO)N1C(=O)c1cccc(F)c1	n	x	n
COc1ccc(NC(=O)N(C)C[C@H]2Oc3ccc(NC(=O)Nc4ccccc4)cc3CC(=O)N([C@H](C)CO)C[C@@H]2C)cc1	42.3	n	n
COCC(=O)N1CCC2(CC1)CN(Cc1cc(F)ccc1F)[C@@H](CO)c1[nH]c3cc(OC)ccc3c12	x	x	n
C[C@@H]1CN([C@@H](C)CO)S(=O)(=O)c2ccc(C#Cc3ccccc3)cc2O[C@H]1CN(C)S(=O)(=O)c1cn(C)cn1	n	n	n
CN(C)C(=O)C[C@@H]1C=C[C@H](NC(=O)c2ccc(F)cc2)[C@H](CO)O1	n	n	n
CCC(=O)N(C)C[C@@H]1Oc2cc(/C=C/c3ccccc3)ccc2S(=O)(=O)N([C@@H](C)CO)C[C@H]1C	n	n	n
C[C@@H]1CCCCO[C@H](CN(C)C(=O)Nc2ccc(C(F)(F)F)cc2)[C@H](C)CN([C@H](C)CO)C(=O)c2cc(NC(=O)C3CCCCC3)ccc2O1	n	n	n
COCC#Cc1ccc(CC[C@H]2O[C@H]3CC[C@@H](CO)O[C@H]3C[C@@H]2n2cc(C(C)(C)O)nn2)cc1	x	x	n
SMILES	KDM4C inh	IDH1 mut inh	Pf Dd2 growth
Cc1ccc(S(=O)(=O)N(C)C[C@H]2OCCCC[C@@H](C)Oc3ccc(NC(=O)CCCCCC(=O)Nc4ccccc4N)cc3C(=O)N([C@H](C)CO)C[C@@H]2C)cc1	n	n	-87
C[C@H]1CCCCO[C@H](CN(C)S(=O)(=O)c2ccccc2)[C@@H](C)CN([C@@H](C)CO)C(=O)c2cc(NC(=O)C3CCCCC3)ccc2O1	n	x	-84.3
O=C(Nc1ccc(Cl)c(Cl)c1)N[C@@H]1CC[C@@H](CCn2cc(C3CCCCC3)nn2)O[C@@H]1CO	n	n	-87.5
C[C@@H]1CCCCO[C@@H](CN(C)S(=O)(=O)c2ccc(Cl)cc2)[C@H](C)CN([C@H](C)CO)C(=O)c2cc(NC(=O)Nc3ccc(C(F)(F)F)cc3)ccc2O1	n	x	n
CC(C)C[C@H](NC(=O)[C@@H](O)[C@H](N)Cc1ccccc1)C(=O)O	x	n	x
CCCN(C)C[C@H]1OCCCC[C@H](C)Oc2ccc(NS(=O)(=O)c3c(C)noc3C)cc2C(=O)N([C@@H](C)CO)C[C@@H]1C	n	x	-89
C[C@@H]1CN([C@@H](C)CO)C(=O)c2cc(NC(=O)Nc3ccc(F)cc3)ccc2O[C@@H](C)CCCCO[C@@H]1CN(C)S(=O)(=O)c1ccccc1	n	n	-84
Cc1ccc(-c2ccc3c(c2)O[C@@H](CN(C)Cc2cccnc2)[C@H](C)CN([C@@H](C)CO)S3(=O)=O)cc1	n	x	-81.0
COc1ccc2c3c(n(C)c2c1)[C@H](CO)N(CC1CC1)CC31CN(S(=O)(=O)c2cn(C)cn2)C1	n	x	n
O=C(NCc1ccco1)C1(c2ccccc2)CCOCC1	x	n	x
COc1ccc(S(=O)(=O)N(C)C[C@H]2OCCCC[C@@H](C)Oc3ccc(NC(=O)Nc4ccc5c(c4)OCO5)cc3C(=O)N([C@H](C)CO)C[C@@H]2C)cc1	n	n	n
Cc1ccc(-c2ccc(C3[C@@H]4CN(S(=O)(=O)c5ccc(C)cc5)C[C@H]3N4)cc2)cc1 (stereo not given in full)	n	x	n
CO[C@@H]1CN(C)C(=O)c2ccc(NC(=O)c3ccc(F)cc3)cc2OC[C@H](C)N(C(=O)c2ccc(F)cc2)C[C@H]1C	n	n	n
Cc1ccc(S(=O)(=O)Nc2cccc3c2O[C@@H](CN(C)Cc2ccc(C(=O)Nc4ccccc4N)cc2)[C@@H](C)CN([C@H](C)CO)C3=O)cc1	n	n	-83
C[C@@H]1CCCCO[C@@H](CN(C)Cc2ccc(Cl)c(Cl)c2)[C@H](C)CN([C@H](C)CO)C(=O)c2cc(NC(=O)c3ccccc3)ccc2O1	n	x	-80.7
CN1[C@@H]2c3ccc(C4=CCCC4)c(=O)n3C[C@H]1[C@H](CO)[C@H]2C(=O)N1CCOCC1	n	x	n
COc1ccc(S(=O)(=O)N(C)C[C@@H]2Oc3ncc(-c4ccncc4)cc3C(=O)N([C@H](C)CO)C[C@H]2C)cc1	n	x	n
